Activity and inhibition data for four molecules are collected here from ChEMBL document CHEMBL4118021, “Studies of TAK1-centered polypharmacology with novel covalent TAK1 inhibitors” (Bioorg Med Chem, 2017).

Activity calls are given as the source filed them. The calls are words filed in the database; no cut-off is given here.

The target of test [1] is Trifunctional enzyme subunit alpha, mitochondrial (Homo sapiens) (UniProt P40939). The experiment in a line: Binding affinity to HADHA in human NCI-H23 cells at 1 uM by mass spectrometry based pull down assay. The test is classed as cell-based.
Sequence of Trifunctional enzyme subunit alpha, mitochondrial (Homo sapiens) (P40939 whole entry): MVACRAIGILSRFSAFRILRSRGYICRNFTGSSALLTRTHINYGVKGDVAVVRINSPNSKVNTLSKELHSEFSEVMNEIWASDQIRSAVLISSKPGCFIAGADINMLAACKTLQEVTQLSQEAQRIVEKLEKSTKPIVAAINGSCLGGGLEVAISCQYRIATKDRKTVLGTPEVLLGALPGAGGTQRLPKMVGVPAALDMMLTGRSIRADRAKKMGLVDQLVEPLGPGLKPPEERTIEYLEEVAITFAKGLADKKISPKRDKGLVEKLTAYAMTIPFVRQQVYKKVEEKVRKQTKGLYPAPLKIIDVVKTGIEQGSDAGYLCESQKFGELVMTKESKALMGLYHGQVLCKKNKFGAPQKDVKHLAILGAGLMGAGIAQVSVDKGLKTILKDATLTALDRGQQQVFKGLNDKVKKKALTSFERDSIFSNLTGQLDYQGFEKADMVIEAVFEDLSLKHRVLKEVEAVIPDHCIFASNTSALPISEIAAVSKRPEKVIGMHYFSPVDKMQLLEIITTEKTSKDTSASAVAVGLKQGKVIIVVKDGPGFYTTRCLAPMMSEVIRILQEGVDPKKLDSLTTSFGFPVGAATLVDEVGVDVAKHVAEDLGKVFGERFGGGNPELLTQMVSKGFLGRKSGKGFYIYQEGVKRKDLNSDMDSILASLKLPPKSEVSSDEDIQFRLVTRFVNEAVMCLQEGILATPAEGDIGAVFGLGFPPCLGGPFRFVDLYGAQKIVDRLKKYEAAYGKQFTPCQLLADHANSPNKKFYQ
In test [2] the target is Glucose-6-phosphate isomerase (Homo sapiens) (UniProt P06744). Put plainly: Binding affinity to GPI in human NCI-H358 cells at 1 uM by mass spectrometry based pull down assay. The test is classed as cell-based.
The target of test [3] is Sequestosome-1 (Homo sapiens) (UniProt Q13501). The experiment in a line: Binding affinity to SQSTM1 in human NCI-H358 cells at 1 uM by mass spectrometry based pull down assay. The test is classed as cell-based.
Sequence of Sequestosome-1 (Homo sapiens) (Q13501 whole entry): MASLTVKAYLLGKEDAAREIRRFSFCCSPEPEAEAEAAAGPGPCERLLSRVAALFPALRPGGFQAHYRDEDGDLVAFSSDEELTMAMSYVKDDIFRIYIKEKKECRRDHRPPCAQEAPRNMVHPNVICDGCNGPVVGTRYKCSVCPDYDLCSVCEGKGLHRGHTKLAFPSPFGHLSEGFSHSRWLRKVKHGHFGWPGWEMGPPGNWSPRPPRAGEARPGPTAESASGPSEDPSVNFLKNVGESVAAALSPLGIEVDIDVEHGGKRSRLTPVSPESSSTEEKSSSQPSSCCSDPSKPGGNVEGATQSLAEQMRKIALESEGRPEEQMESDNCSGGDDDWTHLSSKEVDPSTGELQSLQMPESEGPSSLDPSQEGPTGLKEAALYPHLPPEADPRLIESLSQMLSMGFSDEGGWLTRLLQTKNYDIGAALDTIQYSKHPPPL
Test [4] deals with Nucleoside diphosphate kinase A/B (Homo sapiens) (UniProt P15531+P22392). The experiment in a line: Binding affinity to NME1-NME2 in human NCI-H23 cells at 1 uM by mass spectrometry based pull down assay. The test is classed as cell-based.
Sequence of Nucleoside diphosphate kinase A/B (Homo sapiens) (P15531 whole entry, looked up): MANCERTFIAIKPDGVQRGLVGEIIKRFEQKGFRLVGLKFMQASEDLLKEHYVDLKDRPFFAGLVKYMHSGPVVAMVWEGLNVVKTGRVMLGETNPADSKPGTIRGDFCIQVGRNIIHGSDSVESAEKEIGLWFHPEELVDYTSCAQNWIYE
Sequence of Nucleoside diphosphate kinase A/B (Homo sapiens) (P22392 whole entry, looked up): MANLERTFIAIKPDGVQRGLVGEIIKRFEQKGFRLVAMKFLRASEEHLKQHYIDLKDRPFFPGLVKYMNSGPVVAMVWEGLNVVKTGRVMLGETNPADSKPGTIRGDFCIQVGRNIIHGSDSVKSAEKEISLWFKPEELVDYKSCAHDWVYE
Test [5] has as its target T1, 80S Ribosome (Homo sapiens) (UniProt P08865+P42677+P62753+P15880+P23396+P61247+P62701+P22090+P46782+P62081+P62241+P46781+P46783+P62280+P25398+P62277+P62263+P62841+P62244+P62249+P08708+P62269+P39019+P60866+P63220+P62266+P62847+P62851+P62854+P62979+P62857+P62273+P62861+P39023+P36578+P46777+Q02878+P18124+P62424+P62917+P32969+P27635+P62906+P62913+P30050+P26373+P40429+P50914+P61313+P18621+Q07020+Q02543+P84098+P46778+P35268+P62829+P62750+P83731+P61254+P61353+P46776+P46779+P47914+P62888+P62899+P62910+P49207+P42766+P18077+Q9Y3U8+P83881+P61927+P61513+P63173+P62891+P62945+P05388+P05386). The experiment in a line: Binding affinity to RPS23 in human NCI-H358 cells at 1 uM by mass spectrometry based pull down assay. The test is classed as cell-based.

In test [6] the target is T1, 80S Ribosome (Homo sapiens). Put plainly: Binding affinity to RPL31 in human NCI-H23 cells at 1 uM by mass spectrometry based pull down assay. The test is classed as cell-based.
The target in test [7] is Lactoylglutathione lyase (Homo sapiens) (UniProt Q04760). The experiment in a line: Binding affinity to GLO1 in human NCI-H23 cells at 1 uM by mass spectrometry based pull down assay. The test is classed as cell-based.
Sequence of Lactoylglutathione lyase (Homo sapiens) (Q04760 2-184 limits assumed): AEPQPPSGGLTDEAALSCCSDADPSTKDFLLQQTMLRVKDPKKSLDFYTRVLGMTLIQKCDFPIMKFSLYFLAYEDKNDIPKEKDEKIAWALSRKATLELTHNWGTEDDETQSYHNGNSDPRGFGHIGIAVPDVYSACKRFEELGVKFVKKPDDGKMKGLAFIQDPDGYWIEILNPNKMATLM
For test [8], the target named is T1, 80S Ribosome (Homo sapiens). Put plainly: Binding affinity to RPL8 in human NCI-H23 cells at 1 uM by mass spectrometry based pull down assay. The test is classed as cell-based.
The target in test [9] is Mitogen-activated protein kinase 6 (Homo sapiens) (UniProt Q16659). Put plainly: Binding affinity to MAPK6 in human NCI-H358 cells at 1 uM by mass spectrometry based pull down assay. The test is classed as cell-based.
Test [10] concerns the target Poly(rC)-binding protein 1 (Homo sapiens) (UniProt Q15365). The experiment in a line: Binding affinity to PCBP1 in human NCI-H358 cells at 1 uM by mass spectrometry based pull down assay. The test is classed as cell-based.
The target of test [11] is Pyruvate dehydrogenase E1 component subunit beta, mitochondrial (Homo sapiens) (UniProt P11177). The experiment in a line: Binding affinity to PDHB in human NCI-H23 cells at 1 uM by mass spectrometry based pull down assay. The test is classed as cell-based.
Sequence of Pyruvate dehydrogenase E1 component subunit beta, mitochondrial (Homo sapiens) (P11177 whole entry): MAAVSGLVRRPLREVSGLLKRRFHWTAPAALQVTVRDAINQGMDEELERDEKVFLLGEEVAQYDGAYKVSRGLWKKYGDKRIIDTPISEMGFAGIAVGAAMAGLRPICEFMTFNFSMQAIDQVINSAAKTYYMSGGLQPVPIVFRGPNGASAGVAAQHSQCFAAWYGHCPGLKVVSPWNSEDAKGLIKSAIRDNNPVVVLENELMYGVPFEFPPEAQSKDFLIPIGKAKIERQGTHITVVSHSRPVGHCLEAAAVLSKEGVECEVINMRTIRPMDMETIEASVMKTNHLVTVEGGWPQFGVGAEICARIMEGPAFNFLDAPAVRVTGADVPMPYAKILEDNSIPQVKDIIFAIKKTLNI
Test [12] has as its target Beclin-1 (Homo sapiens) (UniProt Q14457). Put plainly: Binding affinity to BECN1 in human NCI-H358 cells at 1 uM by mass spectrometry based pull down assay. The test is classed as cell-based.
The target of test [13] is ATP-dependent 6-phosphofructokinase, muscle type (Homo sapiens) (UniProt P08237). The experiment in a line: Binding affinity to PFKM in human NCI-H23 cells at 1 uM by mass spectrometry based pull down assay. The test is classed as cell-based.
Test [14] relates to NCI-H358. Put plainly: Antiproliferative activity against human NCI-H358 cells harboring KRAS G12C mutant after 72 hrs by CellTiter-Glo assay. The test is classed as functional, cell-based. The method in brief: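 NCI-H23 or NCI-H358 cells seeded at 2000 cells/well and grown 48 h before drug. Varying doses were added and cells incubated 72 h. Viability was read as CellTiter-Glo luminescence, and growth-inhibition IC50 was calculated from dose-response curves.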

Test [15] deals with Serine/threonine-protein kinase 36 (Homo sapiens) (UniProt Q9NRP7). Put plainly: Inhibition of human STK36 (1 to 271 residues) expressed in bacterial expression system assessed as enzyme activity at 1 uM by KINOMEScan assay relative to control. Further details: scale not given: the % may be the effect or the level left. The method in brief: (§1)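 In vitro ATP-site competition binding assay across a panel of 456 kinases, with compound tested at 1 and 10 μM.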
Sequence of Serine/threonine-protein kinase 36 (Homo sapiens) (Q9NRP7 whole entry, the tested form may be a part): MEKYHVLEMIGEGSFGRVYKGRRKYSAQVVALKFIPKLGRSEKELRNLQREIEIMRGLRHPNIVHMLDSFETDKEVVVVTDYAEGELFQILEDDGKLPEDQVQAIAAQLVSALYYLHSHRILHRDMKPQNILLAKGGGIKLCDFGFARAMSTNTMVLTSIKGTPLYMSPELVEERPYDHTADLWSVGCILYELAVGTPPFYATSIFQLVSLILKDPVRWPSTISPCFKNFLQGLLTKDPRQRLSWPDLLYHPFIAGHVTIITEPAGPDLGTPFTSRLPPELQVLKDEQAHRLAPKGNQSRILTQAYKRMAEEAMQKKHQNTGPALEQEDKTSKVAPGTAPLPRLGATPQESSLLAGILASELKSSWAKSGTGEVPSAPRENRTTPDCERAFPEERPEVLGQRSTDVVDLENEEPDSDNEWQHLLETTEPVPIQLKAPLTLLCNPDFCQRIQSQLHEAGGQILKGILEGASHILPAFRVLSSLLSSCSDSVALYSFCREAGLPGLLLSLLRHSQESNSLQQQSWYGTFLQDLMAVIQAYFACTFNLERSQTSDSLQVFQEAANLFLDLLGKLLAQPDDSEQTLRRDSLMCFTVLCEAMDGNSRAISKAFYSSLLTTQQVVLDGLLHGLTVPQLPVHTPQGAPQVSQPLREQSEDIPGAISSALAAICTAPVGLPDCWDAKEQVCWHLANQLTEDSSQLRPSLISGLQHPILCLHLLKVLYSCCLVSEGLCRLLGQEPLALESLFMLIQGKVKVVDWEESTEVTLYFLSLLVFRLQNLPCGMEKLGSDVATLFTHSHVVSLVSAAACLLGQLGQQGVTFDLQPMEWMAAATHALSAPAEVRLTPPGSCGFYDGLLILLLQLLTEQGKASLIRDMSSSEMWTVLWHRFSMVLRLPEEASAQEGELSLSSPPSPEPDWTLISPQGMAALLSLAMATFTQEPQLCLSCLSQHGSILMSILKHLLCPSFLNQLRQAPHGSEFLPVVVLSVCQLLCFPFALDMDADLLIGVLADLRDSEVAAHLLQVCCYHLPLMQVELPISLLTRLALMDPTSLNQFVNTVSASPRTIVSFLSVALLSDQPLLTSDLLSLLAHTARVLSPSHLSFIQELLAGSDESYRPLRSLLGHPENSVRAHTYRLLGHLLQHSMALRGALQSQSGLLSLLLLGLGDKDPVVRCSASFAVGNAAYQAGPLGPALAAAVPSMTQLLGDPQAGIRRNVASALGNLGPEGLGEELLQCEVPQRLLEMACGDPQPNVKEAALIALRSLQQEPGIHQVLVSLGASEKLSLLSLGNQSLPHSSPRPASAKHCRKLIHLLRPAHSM

In test [16] the target is TGF-beta receptor type-2 (Homo sapiens) (UniProt P37173). The experiment in a line: Inhibition of human TGFBR2 (218 to 567 residues) expressed in bacterial expression system assessed as enzyme activity at 1 uM by KINOMEScan assay relative to control. Set-up: scale not given: the % may be the effect or the level left. The method in brief:
as §1

Test [17] concerns the target T2, Mitogen-activated protein kinase kinase kinase 7 (Homo sapiens) (UniProt O43318).
T2 sequence (whole entry): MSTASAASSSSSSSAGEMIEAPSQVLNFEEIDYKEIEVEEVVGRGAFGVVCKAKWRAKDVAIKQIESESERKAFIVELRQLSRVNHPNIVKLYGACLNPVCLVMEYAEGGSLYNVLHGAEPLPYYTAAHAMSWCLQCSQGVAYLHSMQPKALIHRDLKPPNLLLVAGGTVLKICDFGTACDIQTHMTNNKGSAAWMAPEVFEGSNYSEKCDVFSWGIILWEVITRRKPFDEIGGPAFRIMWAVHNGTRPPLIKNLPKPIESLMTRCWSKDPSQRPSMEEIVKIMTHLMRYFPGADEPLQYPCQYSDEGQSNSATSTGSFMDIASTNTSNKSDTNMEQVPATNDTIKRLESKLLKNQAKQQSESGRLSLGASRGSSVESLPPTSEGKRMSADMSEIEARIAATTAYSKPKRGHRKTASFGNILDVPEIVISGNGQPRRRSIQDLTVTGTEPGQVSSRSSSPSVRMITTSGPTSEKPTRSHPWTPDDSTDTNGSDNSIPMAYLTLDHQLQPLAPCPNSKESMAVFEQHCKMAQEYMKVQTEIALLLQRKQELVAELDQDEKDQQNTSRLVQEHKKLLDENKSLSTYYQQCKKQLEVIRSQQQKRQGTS
The experiment in a line: Inhibition of biotin-labeled N-(2-(2-(2-(2-(4-(4-((4-((2-Acrylamidophenyl)amino)-5-chloropyrimidin-2-yl)amino)phenyl)piperazin-1-yl)ethoxy)ethoxy)ethoxy)ethyl)-5-((3aS,4S,6aR)-2-oxohexahydro-1H-thieno[3,4-d]imidazol-4-yl)pentanamide probe binding to TAK1 in human NCI-H358 cells at 10 uM after 6 hrs by immunoblot based competitive pull down assay. The test is classed as cell-based. The method in brief:
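H358 cells given 1 or 10 μM compound for 6 h, medium removed, cells rinsed twice with cold PBS and lysed in MPER buffer. Lysates incubated overnight at 4 °C with 1 μM biotinylated covalent probe, captured on streptavidin beads, and TAK1 recovery assessed by immunoblotting with anti-TAK1 antibody.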

In test [18] the target is Cyclin-dependent kinase 20 / CCRK (Homo sapiens) (UniProt Q8IZL9). Put plainly: Inhibition of CCRK in human SKCO1 cells at 1 uM after 4 hrs using biotin labeled DLKPANLLISASGQLK probe by mass-spectrometric analysis relative to control.

Sequence of Poly(rC)-binding protein 1 (Homo sapiens) (Q15365 whole entry): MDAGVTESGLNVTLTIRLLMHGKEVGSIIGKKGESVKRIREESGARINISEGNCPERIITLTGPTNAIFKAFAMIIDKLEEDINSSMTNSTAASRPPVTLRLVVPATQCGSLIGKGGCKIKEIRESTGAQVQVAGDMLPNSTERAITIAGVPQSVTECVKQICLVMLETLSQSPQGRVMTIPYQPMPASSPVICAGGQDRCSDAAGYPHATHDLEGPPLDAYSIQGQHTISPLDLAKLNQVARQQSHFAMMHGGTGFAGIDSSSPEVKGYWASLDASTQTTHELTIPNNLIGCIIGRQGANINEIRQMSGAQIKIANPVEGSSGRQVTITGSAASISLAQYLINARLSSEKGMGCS
Sequence of TGF-beta receptor type-2 (Homo sapiens) (P37173 whole entry, the tested form may be a part): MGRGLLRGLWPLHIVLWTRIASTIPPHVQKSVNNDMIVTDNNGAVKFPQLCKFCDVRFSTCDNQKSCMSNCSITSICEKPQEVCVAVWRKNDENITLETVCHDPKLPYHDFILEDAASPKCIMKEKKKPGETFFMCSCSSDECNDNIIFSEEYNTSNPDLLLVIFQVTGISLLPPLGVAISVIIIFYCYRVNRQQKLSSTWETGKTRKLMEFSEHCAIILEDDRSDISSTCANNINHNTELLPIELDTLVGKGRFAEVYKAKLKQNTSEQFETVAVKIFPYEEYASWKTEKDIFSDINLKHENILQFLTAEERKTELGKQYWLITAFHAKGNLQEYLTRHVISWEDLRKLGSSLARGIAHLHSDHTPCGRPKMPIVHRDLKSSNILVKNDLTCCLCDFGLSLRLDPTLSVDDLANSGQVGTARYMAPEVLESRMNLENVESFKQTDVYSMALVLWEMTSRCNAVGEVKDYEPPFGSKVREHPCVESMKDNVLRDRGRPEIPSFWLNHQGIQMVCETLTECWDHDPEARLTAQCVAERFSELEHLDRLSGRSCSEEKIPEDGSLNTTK
Sequence of Beclin-1 (Homo sapiens) (Q14457 whole entry): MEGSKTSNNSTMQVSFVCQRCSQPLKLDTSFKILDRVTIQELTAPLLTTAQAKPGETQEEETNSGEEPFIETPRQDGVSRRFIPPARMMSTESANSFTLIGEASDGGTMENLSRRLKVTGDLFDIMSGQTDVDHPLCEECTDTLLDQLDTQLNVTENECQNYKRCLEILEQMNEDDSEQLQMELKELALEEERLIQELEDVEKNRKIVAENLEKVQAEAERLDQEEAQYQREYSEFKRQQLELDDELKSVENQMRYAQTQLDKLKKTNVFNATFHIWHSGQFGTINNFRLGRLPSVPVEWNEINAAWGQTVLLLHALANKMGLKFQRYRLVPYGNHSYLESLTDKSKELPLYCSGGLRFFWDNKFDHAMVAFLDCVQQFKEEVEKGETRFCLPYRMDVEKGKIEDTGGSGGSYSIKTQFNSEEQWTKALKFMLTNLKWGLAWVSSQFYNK

`C=CC(=O)Nc1ccccc1Nc1nc(Nc2ccc(N3CCN(CCOCCOCCOCCNC(=O)CCCC[C@@H]4SC[C@@H]5NC(=O)N[C@@H]54)CC3)cc2)ncc1Cl`: the result in test [1], in [2], in [3], in test [4], in test [5] and in test [6] was Active. Further, the result in test [7], in [8], in test [9], in test [10], in [11] and in test [12] was Active. Also, in test [13], the result was Active.

On to `C=CC(=O)Nc1ccccc1Nc1nc(Nc2ccc(N3CCN(C)CC3)cc2)ncc1Cl`, for which, in [14], the result was Active.

Take `COc1cc(O)c2c(c1)/C=C/C[C@H](O)[C@H](O)C(=O)/C=C\C[C@H](C)OC2=O`: the Activity came to 7.1% in test [15] and 3.8% in [16].

With `C=CC(=O)Nc1ccccc1Oc1nc(Nc2cnn(CCOC)c2)ncc1Cl`, the inhibition result in test [17] is “Active”. Also, the inhibition in test [18] is -9%.
